Here are results for one compound from ChEMBL document CHEMBL5385915 (J Med Chem, 2024).

This assay concerns Mycobacterium tuberculosis. Kind of assay: Antitubercular activity against multidrug-resistant Mycobacterium tuberculosis 08/00483E assessed as inhibition of bacterial growth measured for 7 days by REMA analysis. Particulars: 168 h, time 7 day. The class given is functional. A digest of the protocol:
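REMA: 2-fold dilutions in CMM MOD2 medium, wells inoculated at 1×10^6 CFU/mL, 7 days at 37 °C with 200 rpm agitation; resazurin (0.02% w/v in PBS pH 7.4, 5% Tween 80) then 6 h at room temperature; OD570 vs vehicle; MIC99 by modified Gompertz function; three biological replicates.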

The structures appear in SMILES notation. Values after ≈ are worked out from the molar mass of the structure shown.

What is called MIC99 is an inhibitory concentration at the 99% level, which refers to growth in some studies and to a panel of isolates in others.

As to `FC(F)(F)c1cc([C@H]2C[C@@H](CN3CCCC3)N2Cc2ccccc2Br)cc(C(F)(F)F)c1` (racemic), the MIC99 amounted to 16.8 µM (≈ 8.76 µg/mL).
